# From PubChem
# EBV gp42 inh – inhibitors of Epstein-Barr virus glycoprotein 42; hit rate 0.42% among 220,000; inhibition, % (tested at 21.74 µM); Fluorescence polarization binding assay, mP read-out; Q1HVG2; in the data active = inhibition above about 50%
# MEX-5 binding – C. elegans MEX-5 TCR-2 RNA binding activity. Q9XUB2. MEX-5/FITC-TCR2 RNA binding, fluorescence polarization; active compounds read low. activity score (negative = inhibition of binding), % at 10 µM. hit rate 0.38% among 300,000;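 active = inhibition past about -25% in most replicates, and total fluorescence under double the plate's negative control median, limit read from the data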;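 note: 0% = DMSO and -100% = 5 µM competing unlabeled TCR2 RNA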
# Target sequence (Q9XUB2 whole entry, looked up): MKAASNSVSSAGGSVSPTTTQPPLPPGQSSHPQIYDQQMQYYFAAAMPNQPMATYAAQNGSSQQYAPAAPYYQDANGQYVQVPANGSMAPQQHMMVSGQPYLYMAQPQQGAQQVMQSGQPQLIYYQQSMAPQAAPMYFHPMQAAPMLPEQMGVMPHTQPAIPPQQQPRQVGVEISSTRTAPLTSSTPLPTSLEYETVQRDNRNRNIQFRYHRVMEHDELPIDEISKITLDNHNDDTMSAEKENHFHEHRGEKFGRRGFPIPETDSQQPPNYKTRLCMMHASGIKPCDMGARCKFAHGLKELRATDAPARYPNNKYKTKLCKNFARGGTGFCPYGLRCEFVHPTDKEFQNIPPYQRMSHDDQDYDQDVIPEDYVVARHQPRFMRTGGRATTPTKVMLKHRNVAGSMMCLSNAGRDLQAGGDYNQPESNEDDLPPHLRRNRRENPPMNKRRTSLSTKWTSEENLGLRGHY
# T cell HTS – T cell immune modulation candidate; hit rate 0.068% among 330,000; 2C CD8+ T cell-vesicle binding, flow cytometry; active compounds read low; response (vesicle binding), % at 7 µM;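 active = response, share of CD8 T cells binding vesicles, and their 90th percentile fluorescence all below set limits, cut at about 80% in these data, passing the limit was not always enough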;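 note: values below 100% mean blocked vesicle binding to the CD8+ T cells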
#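 Assay system – 2C mouse CD8+ T cells · Also added – QL9-loaded Drosophila micro-vesicles · Timing – Cell–vesicle co-incubation 1.5 h at 37 °C, staining 20 min on ice · Signal – flow cytometry of vesicle-bound cells · Measure – percent CD8+ FL2 mean versus row control · Controls – Peptide-free naked vesicles (low) and QL9 vesicles with 0.7% DMSO vehicle (high)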
# Keap1 Nrf2 FP – inhibitors of human Keap1-Nrf2 protein-protein interaction; hit rate 0.15% among 340,000; inhibition, % at 9.4 µM; Q14145; Keap1 Kelch-Nrf2 peptide fluorescence polarization, 1536-well; in the data active = inhibition above about 12%;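 note: human Keap1 Kelch domain with fluorescein labeled Nrf2 9mer peptide probe; 0% = neutral control wells and 100% = peptide positive control; higher means more block of Keap1 binding to Nrf2 peptide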
# GRK2 aptamer HTS – blocks RNA aptamer binding to human GRK2; P25098; bead flow cytometry, FAM-aptamer displacement from GRK2; inhibition of aptamer binding, % at 10 µM; hit rate 0.59% among 330,000;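 active = inhibition of aptamer binding above 40%, roughly 3 SD of noise, on plates passing a quality check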;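 note: median bead fluorescence of bound FAM aptamer so fluorescent compounds give negative values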
# LANA DNA inh – KSHV C-LANA DNA binding inhibition | MBP-C-LANA/FAM-LBS DNA binding, fluorescence polarization | inhibition, % at 9 µM | hit rate 0.078% among 340,000;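 active = highest replicate inhibition at or above 60% at 9 µM, even if other replicates fall short; inactive = all replicates below 60% inhibition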;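 note: 0% = neutral control wells and 100% = 4 µM acridine orange control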
# GRK2 CP1 – confirmation of human GRK2 inhibitors displacing RNA aptamer; shares compounds with GRK2 aptamer HTS; bead-bound GRK2, FAM-aptamer displacement, flow cytometry; aptamer displacement, % at 10 µM; hit rate 4% among 2,000; AID 504451;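 active = aptamer displacement above 40%, near three times the noise of non-fluorescent compounds, on plates passing quality checks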;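 note: negative values mostly reflect intrinsic compound fluorescence rather than true enhancement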
# FAM quench CP1 – aptamer fluorescence quenching in GRK2 counter-screen; shares compounds with GRK2 aptamer HTS; Carboxyfluorescein RNA aptamer on beads, flow cytometry quenching; active compounds read low; fluorescence response (% of DMSO), % at 10 µM; 2,000 tested, under 10 active; AID 504580;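 active = compounds that quench the bead-bound fluorescent RNA probe, cutting fluorescence to under half of the solvent control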;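 note: counterscreen run without GRK2 so only probe quenching by compound is measured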
# The depositor's hits bear a star; nt = no result given. Hits are enriched below; roughly 1.3% of the tested compounds scored in any of these assays.
SMILES,EBV gp42 inh,MEX-5 binding,T cell HTS,Keap1 Nrf2 FP,GRK2 aptamer HTS,LANA DNA inh,GRK2 CP1,FAM quench CP1
CCN(CC)S(=O)(=O)c1ccc(NC(=O)CSc2ncnc3ccccc23)cc1,-23,0,363,-4,2,3,nt,nt
COC(=O)c1cc(Cl)nc2ccccc12,-1,0,583,1,87*,1,3,95
O=S(=O)(Oc1ccc(C(=S)N2CCOCC2)cc1)c1ccc(Cl)cc1,nt,0,197,0,99*,1,3,91
O=c1cc[nH]c2ccc(Cl)cc12,-20,2,407,-1,2,-1,nt,nt
CN(CCOc1ccccc1)C(=O)CCc1nc2sc3c(c2c(=O)[nH]1)CCCC3,nt,1,207,-4,0,-1,0,97
COc1ccc(/C(C)=N/Nc2ccc(C(=O)O)cc2)cc1OC,-4,nt,254,3,4,1,nt,nt
O=C(CSc1ccc2nnc(-c3cccnc3)n2n1)Nc1ccc(F)cc1,nt,-1,132,0,0,0,nt,nt
COCCn1nnnc1C(c1cc2cc(C)ccc2[nH]c1=O)N1CCN(C2CCCCC2)CC1 (stereo unspecified),-2,2,178,-5,4,-2,nt,nt
O=C(Nc1ccc(F)cc1F)c1noc2c1CCC2,25,0,199,-2,59*,5,13,102
COc1ccc(N(Cc2cc(=O)[nH]c3ccccc23)C(C)=O)cc1,nt,0,342,-8,2,-1,nt,nt
CCCCC1(C)OC(=O)C(=Cc2ccc(-c3ccc(Cl)c(C(=O)O)c3)o2)C(=O)O1 (stereo unspecified),-77,5,378,-3,55*,3,-1,95
Cc1cc(=O)oc2cc(OC(C)C)ccc12,-22,2,426,-1,2,1,nt,nt
COC(=O)C(NC(=O)c1ccco1)(Nc1cc(C)ccn1)C(F)(F)F (stereo unspecified),-20,1,212,-2,2,0,nt,nt
Cc1cccc(C(=O)N2CCN(c3ccccn3)CC2)c1,-11,-1,382,-7,75*,0,0,95
C#CCOCCOCCOCCNc1nc(N2CCN(C(=O)CCCCCCCCCCNC(=O)[C@@H](CCC(=O)O)n3cc(CCCCCN)nn3)CC2)nc(N2CCN(C(=O)CCCCCCCCCCNC(=O)[C@H](CO)n3cc(CCCSC)nn3)CC2)n1,nt,nt,512,-12,2,-1,nt,nt
CC(C)C(c1nnnn1C(C)(C)C)N1CCOCC1 (stereo unspecified),7,nt,325,-4,47*,-1,-4,96
Cc1ccc(C)c(NC(=O)CCN2C(=O)c3ccccc3C2=O)c1,nt,2,238,-2,0,0,nt,nt
CCc1ccc(C2C(C#N)=C(N)C(C#N)(C#N)C3=CCC(C(C)(C)C)CC32)cc1 (stereo unspecified),6,-6,181,4,0,10,nt,nt
Cc1ccccc1C1c2[nH]c3ccccc3c2C[C@H]2C(=O)N(C3CCN(Cc4ccccc4)CC3)CC(=O)N12 (stereo partly specified),nt,4,251,-1,0,-1,-20,105
COc1ccc(C2C=C(c3ccc(C)cc3)Nc3ncnn32)cc1 (stereo unspecified),38,-6,nt,0,nt,3,nt,nt
COc1cc(C(C#N)N2N=C(c3ccccc3)CC2c2ccccc2)ccc1O (stereo unspecified),-28,2,258,-5,0,-2,nt,nt
N=C1/C(=C/c2ccco2)C(=O)N=C2SC(CC(=O)N3CCCC3)=NN12,nt,-3,406,1,46*,13,14,96
Cc1ccc(-n2ncc3c(NCc4cccnc4)ncnc32)cc1C,nt,-1,542,3,47*,-1,-2,104
Cc1cccc(S(=O)(=O)Nc2cc(Cl)ccc2N2CCOCC2)c1,nt,nt,493,4,81*,6,-2,106
CN(Cc1c(F)cccc1Cl)C(=O)c1ccc(NC(=O)CC2SC(N3CCCCC3)=NC2=O)cc1 (stereo unspecified),nt,nt,505,1,0,2,nt,nt
